The values that follow come from ChEMBL document CHEMBL3526127, “Absorption, elimination, and metabolism of CS-1036, a novel α-amylase inhibitor in rats and monkeys, and the relationship between gastrointestinal distribution and suppression of glucose absorption” (Drug Metab Dispos, 2013).

Data set [1] can be described thus: Drug excretion in cynomolgus monkey urine at 3 mg/kg, po administered as single dose after 0 to 336 hrs by scintillation counting method. The class given is ADME, organism-based, Macaca fascicularis. Further details: dose 3 mg/kg, route oral. The note with it: in vivo.
Data set [2] relates to Rattus norvegicus. Put plainly: Total drug excretion in F344 rat at 1 mg/kg, iv administered as single dose after 0 to 48 hrs by scintillation counting method. The class given is ADME, organism-based. Further details: dose 1 mg/kg, route intravenous. The note with it: in vivo. The method in brief: (§1)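 Fasted F344 rats (n = 4) received [14C]-labelled drug at 1 mg/kg (41.9 µCi/kg), iv via tail vein or oral. They were housed in metabolic cages. Urine and feces were collected to 168 h, and expired CO2 was trapped in 2-aminoethanol/2-methoxyethanol to 48 h. Radioactivity was counted by liquid scintillation, feces after homogenization. Results are % of dose.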

Data set [3] is described as follows: Drug metabolism in rat liver S9 fractions at 0.42 uCi/ml assessed as metabolite formation in presence of NADPH after 1 hr at 37 degC by LC-MS/MS method. Conditions: s9, 1 h. The class given is ADME, subcellular, Liver S9 fraction.
The nature of data set [4]: Ratio of drug level in blood to plasma in F344 rat after 5 mins. The class given is ADME.
The test system of the next data set is Cynomolgus monkey. Nature of the data set: Drug excretion in cynomolgus monkey assessed as drug level found during cage washing at 3 mg/kg, po administered as single dose after 0 to 48 hrs by scintillation counting method. It counts as ADME, organism-based, Macaca fascicularis. Details: dose 3 mg/kg, route oral. Conditions: in vivo. The method, boiled down: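 Fasted cynomolgus monkeys (n = 4) received [14C]-labelled drug at 3 mg/kg, iv via saphenous vein (191 µCi/kg) or orally by stomach catheter (156.5 µCi/kg). Urine, feces and water cage-wash were collected to 336 h. Samples were counted by liquid scintillation; feces were homogenized in 4-fold water. Results are % of dose, mean ± S.D.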

Data set [5] has as its system Rattus norvegicus. Put plainly: Total drug excretion in F344 rat at 1 mg/kg, po administered as single dose after 0 to 168 hrs by scintillation counting method. Conditions: in vivo. Details: dose 1 mg/kg, route oral. The class given is ADME, organism-based. The method, boiled down:
as §1

Data set [6] in a line: Drug metabolism in monkey liver S9 fractions at 0.42 uCi/ml assessed as metabolite formation in presence of NADPH after 1 hr at 37 degC by LC-MS/MS method. The class given is ADME, subcellular, Macaca mulatta, Liver S9 fraction. Conditions: rhesus monkey, s9, 1 h.
The nature of data set [7]: Drug metabolism in monkey kidney S9 fractions at 0.42 uCi/ml assessed as metabolite formation in presence of NADPH after 1 hr at 37 degC by LC-MS/MS method. The class given is ADME, tissue-based, Macaca mulatta. Conditions: rhesus monkey, s9, 1 h.
Data set [8] can be described thus: Drug excretion in bile duct cannulated F344 rat bile at 1 mg/kg, iv administered as single dose after 0 to 48 hrs by scintillation counting method. It counts as ADME, organism-based. Details: dose 1 mg/kg, route intravenous. Conditions: in vivo. The method, boiled down: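 Common bile duct was cannulated under diethyl ether in fasted F344 rats. After recovery, [14C]-labelled drug (1 mg/kg, 41.9 µCi/kg) was given iv via tail vein or by oral gavage (n = 4). Rats were held in Bollman cages and bile was collected at 4°C over 0–48 h intervals. Bile was counted by liquid scintillation; % of dose.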

Data set [9] is described as follows: Drug excretion in cynomolgus monkey urine at 3 mg/kg, iv administered as single dose after 0 to 48 hrs by scintillation counting method. The class given is ADME, organism-based, Macaca fascicularis. Further details: dose 3 mg/kg, route intravenous. The note with it: in vivo.
A short description of data set [10]: Volume of distribution at steady state in F344 rat at 0.3 mg/kg, iv administered as single dose by LC-MS/MS method. The class given is ADME, organism-based. Details: dose 0.3 mg/kg, route intravenous. Conditions: in vivo, read-out: Vdss. The method, boiled down: (§2)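 Male F344 rats (146–185 g) and male cynomolgus monkeys (3.48–4.29 kg), n = 4 each, fasted overnight, received single iv or oral doses of 0.3, 1.0, 3.0 or 10.0 mg/kg. Monkeys had 2-week washouts between doses. Plasma was sampled to 48 h and assayed by LC-MS/MS with deuterated internal standard. Noncompartmental analysis: tmax observed; t1/2 by regression on ≥3 terminal log points; Vss = dose·AUMC/(AUC0–inf)²; Foral = oral/iv AUC0–inf at the same dose.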

The nature of data set [11]: Tmax in cynomolgus monkey at 10 mg/kg, po administered as single dose by LC-MS/MS method. Further details: dose 10 mg/kg, route oral. Conditions: in vivo. It counts as ADME, organism-based, Macaca fascicularis. The method in brief: as §2
A short description of data set [12]: Half life in cynomolgus monkey at 3 mg/kg, iv administered as single dose by LC-MS/MS method. It counts as ADME, organism-based, Macaca fascicularis. Further details: dose 3 mg/kg, route intravenous. The note with it: in vivo. The method, boiled down:
as §2

A short description of data set [13]: Half life in cynomolgus monkey at 0.3 mg/kg, iv administered as single dose by LC-MS/MS method. The note with it: in vivo. Further details: dose 0.3 mg/kg, route intravenous. It counts as ADME, organism-based, Macaca fascicularis. The method, boiled down: as §2
Data set [14] in a line: AUClast in cynomolgus monkey at 10 mg/kg, iv administered as single dose by LC-MS/MS method. Conditions: plasma. Details: time 0 - last, dose 10 mg/kg, route intravenous. It counts as ADME, organism-based, Macaca fascicularis. The method, boiled down: (§3)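 Fasted male F344 rats (146–185 g) or male cynomolgus monkeys (3.48–4.29 kg), n = 4 per dose, given single iv or oral dose of 0.3, 1.0, 3.0 or 10.0 mg/kg; monkeys dosed with 2-week washouts. Blood sampled to 48 h; plasma stored frozen. LC-MS/MS with deuterated internal standard. Noncompartmental analysis: AUClast by trapezoidal rule; AUC0–inf = AUClast + Ctz/terminal rate constant; mean ± S.D.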

Data set [15] in a line: Half life in F344 rat at 10 mg/kg, po administered as single dose by LC-MS/MS method. It counts as ADME, organism-based. Further details: dose 10 mg/kg, route oral. The note with it: in vivo.
Data set [16] can be described thus: AUClast in cynomolgus monkey at 1 mg/kg, iv administered as single dose by LC-MS/MS method. It counts as ADME, organism-based, Macaca fascicularis. Further details: time 0 - last, dose 1 mg/kg, route intravenous. Conditions: plasma. The method, boiled down:
as §3

Data set [17] is described as follows: Half life in cynomolgus monkey at 1 mg/kg, po administered as single dose by LC-MS/MS method. Further details: dose 1 mg/kg, route oral. Conditions: in vivo. The class given is ADME, organism-based, Macaca fascicularis. The method, boiled down: as §2
Data set [18] in a line: Half life in F344 rat at 1 mg/kg, po administered as single dose by LC-MS/MS method. Conditions: in vivo. Further details: dose 1 mg/kg, route oral. The class given is ADME, organism-based.
The nature of data set [19]: AUClast in F344 rat at 10 mg/kg, po administered as single dose by LC-MS/MS method. It counts as ADME, organism-based. Conditions: plasma. Details: time 0 - last, dose 10 mg/kg, route oral. The method in brief: as §3
A short description of data set [20]: Clearance in cynomolgus monkey at 3 mg/kg, iv administered as single dose by LC-MS/MS method. It counts as ADME, organism-based, Macaca fascicularis. Details: dose 3 mg/kg, route intravenous. Conditions: in vivo. The method in brief:
(§4)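 Fasted male F344 rats (146–185 g) and male cynomolgus monkeys (3.48–4.29 kg), n = 4 each, received a single iv dose; monkeys had 2-week washouts between doses. Blood was sampled up to 48 h and plasma stored at […]. Plasma parent was quantified by LC-MS/MS with a deuterated internal standard. CL = dose/AUC0–inf by noncompartmental analysis; mean ± S.D.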

Data set [21] is described as follows: AUC (0 to infinity) in cynomolgus monkey at 3 mg/kg, po administered as single dose by LC-MS/MS method. The class given is ADME, organism-based, Macaca fascicularis. Details: dose 3 mg/kg, route oral, time infinity. The note with it: plasma. The method in brief: as §3
A short description of data set [22]: Clearance in cynomolgus monkey at 10 mg/kg, iv administered as single dose by LC-MS/MS method. Further details: dose 10 mg/kg, route intravenous. The class given is ADME, organism-based, Macaca fascicularis. The note with it: in vivo. The method in brief:
as §4

Data set [23] can be described thus: Cmax in cynomolgus monkey at 10 mg/kg, po administered as single dose by LC-MS/MS method. Conditions: in vivo. It counts as ADME, organism-based, Macaca fascicularis. Further details: dose 10 mg/kg, route oral. The method in brief: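 Fasted male F344 rats (146–185 g) and cynomolgus monkeys (3.48–4.29 kg), n = 4 each, received a single oral dose; monkeys had 2-week washouts. Plasma sampled up to 48 h, stored at […], assayed by LC-MS/MS with a deuterated internal standard. Cmax taken from observed data by noncompartmental analysis; mean ± S.D. (n = 3 or 4).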

The nature of data set [24]: Half life in F344 rat at 1 mg/kg, iv administered as single dose by LC-MS/MS method. Details: dose 1 mg/kg, route intravenous. Conditions: in vivo. It counts as ADME, organism-based. The method in brief:
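Fasted male F344 rats (146–185 g, n = 4 per dose) received single i.v. CS-1036. Plasma was sampled up to 48 h and analysed by LC-MS/MS. t1/2 came from noncompartmental regression of three or more log-transformed terminal-phase points. Mean ± S.D.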

`C[C@H]1O[C@@H](O[C@H]2[C@H](O)[C@@H](O)[C@@H](O[14C@H]3[14C@H](O)[14CH2]N[14C@@H]3[14CH2]O)O[C@@H]2CO)[C@H](O)[C@@H](O)[C@@H]1O`: the Drug excretion in [1] is 5.67%; in the data set with Rattus norvegicus [2], 86.96%; in the data set with Cynomolgus monkey it was 0.76%; with Rattus norvegicus [5], 97.94%; in [8], 0.37%; in data set [9] it was 80.13%. In addition, the Drug metabolism result in [3], in [6] and in [7] was “metabolite_not_detected” each time. The blood plasma ratio at 5 min in data set [4] was determined as 0.575.
As usually defined, the Tmax is the time from dosing to the highest level. The half-life is the time in which the quantity being followed falls by half. By AUC(0-t) is commonly meant the area under the concentration-time curve up to a stated or last time point. By clearance is commonly meant the rate of elimination divided by the concentration. The term AUC(0-inf) denotes total exposure, with the tail of the curve extrapolated. One may read the Cmax as the highest concentration seen after dosing. As to `C[C@H]1O[C@@H](O[C@H]2[C@H](O)[C@@H](O)[C@@H](O[C@H]3[C@H](O)CN[C@@H]3CO)O[C@@H]2CO)[C@H](O)[C@@H](O)[C@@H]1O`, the Vd in [10] is 0.218 L/kg. Also, the Tmax in data set [11] came to 1.75 h. Further, the half-life in data set [12] is 25.1 h; in [13], 2.51 h; in data set [15], 18.3 h; in [17] it was 1.29 h; in [18] it was 1.81 h; in data set [24] it was 18.4 h. For the same molecule, the AUC(0-t) in [14] came to 74300 ng·h/mL; in data set [16], 5870 ng·h/mL; in [19], 1050 ng·h/mL. The clearance was 2.75 mL/min/kg in data set [20] and 2.25 mL/min/kg in [22]. Moreover, the AUC(0-inf) in [21] came out at 191 ng·h/mL. Besides, the Cmax in data set [23] worked out at 152 ng/mL.
